# Results taken from ChEMBL document CHEMBL3085734, “Indole diterpene alkaloids as novel inhibitors of the Wnt/β-catenin pathway in breast cancer cells” (Eur J Med Chem, 2013).
# Active and inactive are the calls of the source. The calls are words filed in the database; no cut-off is given here.
# How the values were obtained:
# MDA-MB-231 [1] = assay: Antiinvasive activity against human MDA-MB-231 cells at 7.5 to 15 uM after 24 hrs by cultrex BME assay
# MDA-MB-231 [2] = assay: Antiproliferative activity against human MDA-MB-231 cells after 72 hrs by MTT assay; assay type: functional, cell-based; conditions: MDA-MB-231, 72 h
# Method in brief: (§1)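 Seeding: MCF-7 at 10×10³ and MDA-MB-231 at 8×10³ cells/well, attached overnight. Medium: serum-free RPMI for MCF-7 and RPMI with 5% FBS for MDA-MB-231, with graded compound doses, for 72 h at 37°C. Readout: MTT (1 mg/mL) for 4 h, formazan dissolved in DMSO, absorbance at 570 nm. Cell numbers taken from a standard curve as % survival versus DMSO. IC50 obtained by nonlinear regression. Final DMSO ≤0.2%.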
# MDA-MB-231 [3] = assay: Antimigratory activity against human MDA-MB-231 cells after 24 hrs by wound-healing assay; assay type: functional, cell-based; conditions: MDA-MB-231, 24 h
# Method in brief: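 Confluent MDA-MB-231 monolayers scratched with a pipette tip, then washed. Compounds added in 0.5% FBS medium, in triplicate, for 24 h. Cells then fixed and stained with Diff-Quick. Cells that migrated into the wound were counted in at least five random fields at 400X.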
# MDA-MB-231 [4] = assay: Inhibition of Wnt/beta-catenin signaling pathway in human MDA-MB-231 cells assessed as decrease in expression of beta-catenin level at 9.6 uM after 48 hrs by DAPI staining-based confocal laser scanning microscopy; assay type: cell-based
# Method in brief: (§2)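 MDA-MB-231 cells, 5 × 10^4 per chamber (2 replicates/group), attached overnight in 10% FBS medium, then treated 48 h in 0.5% FBS medium (final DMSO ≤0.2%). Methanol-fixed at −20 °C, blocked in 2% BSA-TBST, anti-total β-catenin (1:300, overnight 4 °C), Alexa Fluor 594 secondary, DAPI counterstain. Confocal imaging at 200X; red intensity compared with vehicle; ≥3 independent repeats.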
# Mus musculus [5] = assay: Toxicity in CD-1 mouse assessed as incidence of tremor at 1.92 mg/kg, ip measured every 10 to 15 mins for 8 hrs up to day 14; assay type: organism-based; parameters: dose 1.92 mg/kg, route intraperitoneal; conditions: in vivo
# Method in brief: (§3)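 Male CD-1 mice (18–22 g), housed singly 3 days beforehand, given a single i.p. dose of DMSO stock diluted in saline (DMSO ≤2.0 µL/g); vehicle controls. Up-and-Down Procedure per EPA 870.1100 (sigma 0.33): start 1.92 mg/kg, then ×3.2 up or down according to tremor response, range 0.19–19.6 mg/kg. Tremors scored over 14 days; EC50 from AOT425StatPgm.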
# Mus musculus [6] = assay: Toxicity in ip dosed CD-1 mouse assessed as incidence of tremor measured every 10 to 15 mins for 8 hrs up to day 14; assay type: organism-based
# Method in brief: as §3
# Mus musculus [7] = assay: Toxicity in CD-1 mouse assessed as incidence of tremor at 0.19 mg/kg, ip measured every 10 to 15 mins for 8 hrs up to day 14; assay type: organism-based; parameters: dose 0.19 mg/kg, route intraperitoneal; conditions: in vivo
# Method in brief: as §3
# [8] = biological target: Calcium-activated potassium channel slo-1 (Caenorhabditis elegans, UniProt Q95V25); assay: Inhibition of wild type L4 larval stage of Caenorhabditis elegans N2 bristol BK channel assessed as induction of reversal locomotion at 1 uM after 42 hrs
# Method in brief: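 30–40 synchronized L1 larvae of wild-type N2 placed on OP50-seeded NGM plates containing 1.0 µM compound or DMSO. Incubated 42 h at 20°C. L4 worms then moved to unseeded NGM and acclimatized 1 min before reversals were counted, at least 10 worms per treatment. slo-1(js379) strain NM1968 served as positive control.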
# Mus musculus [9] = assay: Toxicity in CD-1 mouse assessed as incidence of tremor at 0.60 mg/kg, ip measured every 10 to 15 mins for 8 hrs up to day 14; assay type: organism-based; parameters: dose 0.6 mg/kg, route intraperitoneal; conditions: in vivo, 0.6 mg/kg
# Method in brief: as §3
# MDA-MB-231 [10] = assay: Inhibition of Wnt/beta-catenin signaling pathway in human MDA-MB-231 cells assessed as decrease in expression of beta-catenin level at 19 uM after 48 hrs by DAPI staining-based confocal laser scanning microscopy; assay type: cell-based
# Method in brief: as §2
# Mus musculus [11] = assay: Toxicity in CD-1 mouse assessed as incidence of tremor at 19.6 mg/kg, ip measured every 10 to 15 mins for 8 hrs up to day 14; assay type: organism-based; parameters: dose 19.6 mg/kg, route intraperitoneal; conditions: in vivo
# Method in brief: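 Male CD-1 mice (18–22 g), housed individually. Compounds given ip in DMSO diluted with saline (DMSO ≤2.0 µL/g). Up-and-Down Procedure per EPA 870.1100: sigma 0.33, starting dose 1.92 mg/kg, changed in 3.2-fold steps by tremor response, range 0.19–19.6 mg/kg. Observed every 10–15 min for 1 h, hourly for 8 h, then daily to day 14. Tremor EC50 calculated with AOT425StatPgm.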
# MCF7 = assay: Antiproliferative activity against human MCF7 cells after 72 hrs by MTT assay; assay type: functional, cell-based; conditions: MCF7, 72 h
# Method in brief: as §1
# MDA-MB-231 [12] = assay: Inhibition of Wnt/beta-catenin signaling pathway in human MDA-MB-231 cells assessed as decrease in expression of beta-catenin level at 7.6 uM after 48 hrs by DAPI staining-based confocal laser scanning microscopy; assay type: cell-based
# Method in brief: (§4)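 MDA-MB-231 cells seeded at 5×10⁴/chamber and attached overnight in 10% FBS. Treated 48 h in 0.5% FBS medium. Cells fixed in −20°C methanol and blocked with 2% BSA-TBST. Stained with anti-total β-catenin (1:300, overnight at 4°C), then Alexa Fluor 594 secondary, with DAPI counterstain. Confocal imaging at 200X; red intensity compared with untreated control. Duplicate chambers, experiments repeated at least three times.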
# MDA-MB-231 [13] = assay: Inhibition of Wnt/beta-catenin signaling pathway in human MDA-MB-231 cells assessed as decrease in expression of beta-catenin level at 48.2 uM after 48 hrs by DAPI staining-based confocal laser scanning microscopy; assay type: cell-based
# Method in brief: as §4
# [14] = Inhibition of Wnt/beta-catenin signaling pathway in mouse C2C12 cells assessed as induction of nuclear translocation of beta-catenin after 24 hrs by propidium iodide staining-based laser scanning cytometry; assay type: cell-based; conditions: C2C12, 24 h
# MDA-MB-231 [15] = assay: Inhibition of Wnt/beta-catenin signaling pathway in human MDA-MB-231 cells assessed as decrease in expression of beta-catenin level at 8 uM after 48 hrs by DAPI staining-based confocal laser scanning microscopy; assay type: cell-based
# Method in brief: as §2
# Calcium-activated potassium channel slo-1, sequence (Q95V25 whole entry): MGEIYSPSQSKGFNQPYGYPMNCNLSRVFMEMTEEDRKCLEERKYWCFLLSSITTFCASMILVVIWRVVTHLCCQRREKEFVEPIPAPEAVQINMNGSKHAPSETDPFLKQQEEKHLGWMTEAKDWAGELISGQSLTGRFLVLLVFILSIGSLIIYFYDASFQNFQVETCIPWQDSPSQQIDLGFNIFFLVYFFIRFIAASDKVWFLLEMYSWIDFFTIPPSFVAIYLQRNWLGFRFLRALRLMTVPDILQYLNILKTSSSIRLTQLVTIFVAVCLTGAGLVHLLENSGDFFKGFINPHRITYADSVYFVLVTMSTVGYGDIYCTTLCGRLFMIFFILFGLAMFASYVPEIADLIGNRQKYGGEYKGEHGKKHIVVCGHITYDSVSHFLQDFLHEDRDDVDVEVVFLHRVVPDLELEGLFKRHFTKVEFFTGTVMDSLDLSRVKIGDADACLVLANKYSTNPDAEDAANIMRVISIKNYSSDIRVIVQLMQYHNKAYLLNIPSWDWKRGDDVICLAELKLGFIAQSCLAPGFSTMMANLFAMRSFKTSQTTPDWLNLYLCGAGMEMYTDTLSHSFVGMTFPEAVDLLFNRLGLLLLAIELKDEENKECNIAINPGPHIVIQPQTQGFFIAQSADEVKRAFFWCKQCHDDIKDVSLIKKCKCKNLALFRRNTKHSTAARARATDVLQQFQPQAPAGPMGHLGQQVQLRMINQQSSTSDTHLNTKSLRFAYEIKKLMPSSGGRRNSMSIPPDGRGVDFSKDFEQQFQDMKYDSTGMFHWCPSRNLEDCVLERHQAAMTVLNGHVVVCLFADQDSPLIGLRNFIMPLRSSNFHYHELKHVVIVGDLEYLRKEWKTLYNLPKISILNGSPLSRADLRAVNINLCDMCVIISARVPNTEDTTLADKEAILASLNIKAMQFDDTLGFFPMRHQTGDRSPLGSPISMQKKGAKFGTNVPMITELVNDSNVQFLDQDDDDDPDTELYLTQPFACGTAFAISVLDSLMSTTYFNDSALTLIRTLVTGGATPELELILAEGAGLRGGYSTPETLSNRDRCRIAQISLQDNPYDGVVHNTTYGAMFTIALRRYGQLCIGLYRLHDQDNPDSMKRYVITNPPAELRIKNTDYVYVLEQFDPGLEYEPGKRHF
IC50 (MDA-MB-231 [2]) [µM],IC50 (MDA-MB-231 [3]) [µM],inhibition (INH) [8],IC50 (MCF7) [µM],SMILES,Activity (MDA-MB-231 [1]),also measured
> 50,> 50,,,C=C(C)[C@H]1O[C@H]2CC[C@@]3(C)[C@@](O)(CC[C@H]4[C@@H]5OC(C)(C)[C@@H]6C[C@@H]7C(=C)Cc8c(Cl)cc9c(c5c(n9C)[C@@]43C)c8[C@@]76O)[C@]23O[C@@H]3[C@H]1O,Active,
13.8,> 50,Not Active,> 50,C=C(C)[C@H]1O[C@H]2CC[C@@]3(C)[C@@](O)(CC[C@H]4[C@@H]5OC(C)(C)[C@@H]6C[C@@H]7C(=C)Cc8c(Cl)cc9[nH]c(c5c9c8[C@@]76O)[C@@]43C)[C@]23O[C@@H]3[C@H]1OC(=O)c1ccccc1,Active,Activity (Mus musculus [11]): ND(Insoluble)
> 50,> 50,Not Active,> 50,C=C(C)[C@H]1O[C@H]2CC[C@@]3(C)[C@@](O)(CC[C@H]4[C@@H]5OC(C)(C)[C@@H]6C[C@@H]7C(=C)Cc8c(Cl)cc9c(c5c(n9C)[C@@]43C)c8[C@@]76O)[C@]23O[C@@H]3[C@H]1OC,Active,Activity (Mus musculus [11]): ND(Insoluble)
> 50,> 50,,> 50,C=C(C)[C@H]1O[C@H]2CC[C@@]3(C)[C@@](O)(CC[C@H]4[C@@H]5OC(C)(C)[C@@H]6C[C@@H]7C(=C)Cc8c(Cl)cc9c(c5c(n9Cc5cccc(OC)c5)[C@@]43C)c8[C@@]76O)[C@]23O[C@@H]3[C@H]1OCc1cccc(OC)c1,Active,
10,> 50,,32.3,C=C1Cc2c(Cl)cc3[nH]c4c5c3c2[C@@]2(O)[C@@H]1C[C@H]2C(C)(C)O[C@H]5[C@@H]1CC[C@@]2(O)[C@@]35O[C@@H]3[C@@](O)(/C=C(/C)COC(C)=O)O[C@H]5CC[C@]2(C)[C@@]41C,,
> 50,> 50,,> 50,C=C(C)[C@H]1O[C@H]2CC[C@@]3(C)[C@@](O)(CC[C@H]4[C@@H]5OC(C)(C)[C@@H]6C[C@@H]7C(=C)Cc8c(Cl)cc9[nH]c(c5c9c8[C@@]76O)[C@@]43C)[C@]23O[C@@H]3[C@H]1OCc1ccccc1,,
,,Not Active,,CC(C)(O)[C@@H]1CC[C@]2(C)[C@H](CC[C@@]3(C)[C@H]2CC[C@H]2Cc4c([nH]c5ccccc45)[C@@]23C)O1 [PASPALINE],,inhibition (MDA-MB-231 [12]): Active
43.8,48.2,Not Active,13.3,C=C1Cc2c(Cl)cc3[nH]c4c5c3c2[C@@]2(O)[C@@H]1C[C@H]2C(C)(C)O[C@H]5[C@@H]1CC[C@@]2(O)[C@@]35O[C@@H]3[C@H](O)O[C@H]5CC[C@]2(C)[C@@]41C,Active,Activity (Mus musculus [11]): ND(Insoluble); inhibition (MDA-MB-231 [13]): Active

# The remaining lines, values behind:
SMILES,IC50 (MDA-MB-231 [2]) [µM],IC50 (MDA-MB-231 [3]) [µM],inhibition (INH) [8],IC50 (MCF7) [µM],Activity (MDA-MB-231 [1]),also measured
C=C(C)[C@H]1O[C@H]2CC[C@@]3(C)[C@@](O)(CC[C@H]4[C@@H]5OC(C)(C)[C@@H]6C[C@@H]7C(=C)Cc8c(Br)cc9[nH]c(c5c9c8[C@@]76O)[C@@]43C)[C@]23O[C@@H]3[C@H]1O,,,Not Active,,,inhibition (MDA-MB-231 [4]): Active; Activity (Mus musculus [5]): Toxic; EC50 (Mus musculus [6]): 0.32 mg/kg; Activity (Mus musculus [7]): Non-toxic; Activity (Mus musculus [9]): Toxic
CC(C)=CCC[C@]1(C)[C@@H](O)CC[C@@]2(C)[C@H]1CC[C@H]1Cc3c([nH]c4ccccc34)[C@@]12C [EMINDOLE SB],,,Not Active,,,inhibition (MDA-MB-231 [10]): Active
C=C(C)[C@H]1O[C@H]2CC[C@@]3(C)[C@@](O)(CC[C@H]4[C@@H]5OC(C)(C)[C@H]6C[C@@H]7C(=C)Cc8c(Cl)cc9[nH]c(c5c9c8[C@@]76O)[C@@]43C)[C@]23O[C@@H]3[C@H]1O [PENITREM A],,,Active,,,Activity (Mus musculus [5]): Toxic; Activity (Mus musculus [7]): Non-toxic
C=C1Cc2c(Br)cc3[nH]c4c5c3c2[C@H]2[C@@H]1C[C@H]2C(C)(C)O[C@H]5[C@@H]1CC[C@@]2(O)[C@@]35O[C@@H]3[C@@H](O)[C@@H](C(=C)C)O[C@H]5CC[C@]2(C)[C@@]41C,,,,,,Activity (Mus musculus [11]): Toxic; EC50 (Mus musculus [6]): 3.43 mg/kg; Activity (Mus musculus [9]): Non-toxic
C=C(C)[C@H]1O[C@H]2CC[C@@]3(C)[C@@](O)(CC[C@H]4[C@@H]5OC(C)(C)[C@@H]6C[C@@H]7C(=C)Cc8c(Cl)cc9[nH]c(c5c9c8[C@@]76OO)[C@@]43C)[C@]23O[C@@H]3[C@H]1O,> 50,> 50,,> 50,Active,
C=C(C)[C@H]1O[C@H]2CC[C@@]3(C)[C@@](O)(CC[C@H]4[C@@H]5OC(C)(C)[C@H]6C[C@@H]7C(=C)Cc8c(Cl)cc9[nH]c(c5c9c8[C@@]76O)[C@@]43C)[C@@]23O[C@H]3[C@H]1O [PENITREM A],9.8,8.7,,11.9,Active,EC50 [14]: 0.98 µM; inhibition (MDA-MB-231 [15]): Active
C=C(C)[C@H]1O[C@H]2CC[C@@]3(C)[C@@](O)(CC[C@H]4[C@@H]5OC(C)(C)[C@@H]6C[C@@H]7C(=C)Cc8c(Cl)cc9[nH]c(c5c9c8[C@@]76O)[C@@]43C)[C@]23O[C@@H]3[C@H]1OC,> 50,> 50,,22.7,Active,
